≈ marks a conversion by molar mass, not a printed value.
System: MDCK
Assay: Ratio of permeability from basolateral to apical over apical to basolateral side of MDCK cells expressing MDR1
Type: ADME, cell-based, Canis lupus familiaris
Details: dog
Method in brief: (§1)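 MDR1-transfected MDCK cell monolayer. Apparent permeability (Papp) measured in the apical-to-basolateral and basolateral-to-apical directions. The A-to-B Papp is reported as passive permeability, and the efflux ratio is Papp(B→A)/Papp(A→B).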

| Ratio | SMILES |
| --- | --- |
| 23 | CN(Cc1ccc(C2=NCCN2)cc1)C(=O)CNC(=O)c1nc2ccccc2n1Cc1ccccc1 |
| 42 | O=C(CCNC(=O)c1nc2ccccc2n1Cc1ccccc1)Nc1ccc(C2=NCCN2)nc1 |

Second part, the compound before the results:

| SMILES | Ratio |
| --- | --- |
| CN(Cc1ccc(C#N)cc1)C(=O)CNC(=O)c1nc2ccccc2n1Cc1ccccc1 | 3 |
| CCN(CC(=O)N1CCN(C2CCN(C)CC2)CC1)C(=O)c1nc2ccccc2n1Cc1ccccc1 | 55 |

System: Liver microsomes
Assay: Metabolic stability in rat liver microsomes at 1 uM after 10 mins by LC-MS analysis in presence of NADPH
Type: ADME, Microsome
Details: not given
Method in brief: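 Pooled male rat liver microsomes at 0.5 mg/ml with compound at 1 µM, 37 °C. Reaction started with NADPH, and aliquots taken at 0 and 10 min. Percent parent remaining is the 10-min/0-min signal ratio, corrected by internal standard recovery.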

| Stability | SMILES |
| --- | --- |
| Stable | CCN(CC(=O)N1CCN(C2CCN(C)CC2)CC1)C(=O)c1nc2ccccc2n1Cc1ccccc1 |

System: MDR1
Assay: Passive permeability from apical to basolateral side of MDCK cells expressing MDR1
Type: ADME, cell-based, Canis lupus familiaris
Details: dog
Method in brief: as §1

| Papp A→B [×10⁻⁶ cm/s] | SMILES |
| --- | --- |
| 1 | CN(Cc1ccc(C2=NCCN2)cc1)C(=O)CNC(=O)c1nc2ccccc2n1Cc1ccccc1 |
| 0.6 | CCN(CC(=O)N1CCN(C2CCN(C)CC2)CC1)C(=O)c1nc2ccccc2n1Cc1ccccc1 |

| SMILES | Papp A→B [×10⁻⁶ cm/s] |
| --- | --- |
| CN(Cc1ccc(C#N)cc1)C(=O)CNC(=O)c1nc2ccccc2n1Cc1ccccc1 | 7 |

Molecular target: T1, B1 bradykinin receptor (Rattus norvegicus, UniProt P97583)
T1 sequence (P97583 whole entry): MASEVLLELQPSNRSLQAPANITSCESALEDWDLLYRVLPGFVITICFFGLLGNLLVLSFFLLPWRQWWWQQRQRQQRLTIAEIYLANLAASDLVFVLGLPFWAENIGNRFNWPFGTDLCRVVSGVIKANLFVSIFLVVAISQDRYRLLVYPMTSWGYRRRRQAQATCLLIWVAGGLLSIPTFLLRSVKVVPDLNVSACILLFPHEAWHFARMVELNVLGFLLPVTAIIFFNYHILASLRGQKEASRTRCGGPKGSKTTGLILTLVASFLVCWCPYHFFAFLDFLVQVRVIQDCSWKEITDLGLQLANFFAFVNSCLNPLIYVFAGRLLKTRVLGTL
Assay: Antagonist activity at rat bradykinin B1 receptor
Type: functional
Details: not given
Method in brief: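 Rat B1 receptor tested in the same way as the cynomolgus assay: FLIPR Ca2+ transients with inhibition of DAKD-induced fluorescence measured across multiple compound concentrations to derive functional IC50.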

| IC50 [nM] | SMILES | Ki [nM] |
| --- | --- | --- |
| 155 | CN(Cc1ccc(C2=NCCN2)cc1)C(=O)CNC(=O)c1nc2ccccc2n1Cc1ccccc1 | – |
| 0.8 | O=C(CCNC(=O)c1nc2ccccc2n1Cc1ccccc1)Nc1ccc(C2=NCCN2)nc1 | – |
| 345 | CCN(CC(=O)N(C)Cc1ccc(C2=NCCN2)cc1)C(=O)c1nc2ccccc2n1Cc1ccccc1 | – |

The next lines start with the compound.

| SMILES | IC50 [nM] | Ki [nM] |
| --- | --- | --- |
| CCCN1C(=O)C(NC(=O)Nc2ccc(N3CCN(c4ccncc4)CC3)cc2)N=C(CCc2ccccc2)c2ccccc21 (stereo not given) | – | 0.92 |
| CCCN(CC(=O)N1CCN(c2ccncc2)CC1)C(=O)c1nc2ccccc2n1Cc1ccccc1 | 396 | – |
| CCCN(CC(=O)N1CCN(C2CCN(C)CC2)CC1)C(=O)c1nc2ccccc2n1Cc1ccccc1 | 23 | – |
| O=C(NCC(=O)N1CCN(c2ccncc2)CC1)c1nc2ccccc2n1Cc1ccccc1 | 417 | – |
| CCN(CC(=O)N1CCN(C2CCN(C)CC2)CC1)C(=O)c1nc2ccccc2n1Cc1ccccc1 | 15 | – |

Molecular target: T2, B1 bradykinin receptor (Homo sapiens, UniProt P46663)
T2 sequence (P46663 whole entry): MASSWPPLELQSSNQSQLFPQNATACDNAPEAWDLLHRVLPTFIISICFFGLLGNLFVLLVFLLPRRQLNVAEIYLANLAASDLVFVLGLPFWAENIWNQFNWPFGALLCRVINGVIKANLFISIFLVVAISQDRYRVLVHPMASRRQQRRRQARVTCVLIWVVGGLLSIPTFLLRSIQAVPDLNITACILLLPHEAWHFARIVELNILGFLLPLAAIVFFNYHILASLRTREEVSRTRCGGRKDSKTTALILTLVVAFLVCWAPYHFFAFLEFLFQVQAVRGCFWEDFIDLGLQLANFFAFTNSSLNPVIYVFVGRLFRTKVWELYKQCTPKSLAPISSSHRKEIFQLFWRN
Assay: Inhibition of human bradykinin B1 receptor
Details: not given

| IC50 [nM] | SMILES | Ki [nM] |
| --- | --- | --- |
| – | CCCN1C(=O)C(NC(=O)Nc2ccc(N3CCN(c4ccncc4)CC3)cc2)N=C(CCc2ccccc2)c2ccccc21 (stereo not given) | 0.59 |
| 1.8 | Cc1c(C(=O)NCCC2CCN(C3CCN(C)CC3)CC2)n[nH]c1NC(=O)c1ccccc1Cl | – |

System: MDCK
Assay: Ratio of permeability from basolateral to apical over apical to basolateral side of MDCK cells expressing MDR1 in presence of cyclosporine
Type: ADME, cell-based, Canis lupus familiaris
Details: dog
Method in brief: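 MDR1-transfected MDCK monolayer run with 25 µM cyclosporine as P-gp inhibitor. Efflux ratio is Papp basolateral-to-apical divided by Papp apical-to-basolateral.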

| Ratio | SMILES |
| --- | --- |
| 1.5 | CN(Cc1ccc(C2=NCCN2)cc1)C(=O)CNC(=O)c1nc2ccccc2n1Cc1ccccc1 |

System: not listed separately
Assay: Aqueous solubility at pH 7.4
Type: physicochemical
Details: not given

| solubility [µg/mL] | SMILES |
| --- | --- |
| 120 (≈ 239 µM) | CCN(CC(=O)N1CCN(C2CCN(C)CC2)CC1)C(=O)c1nc2ccccc2n1Cc1ccccc1 |

System: not listed separately
Assay: Oral bioavailability in rat at 10 mg/kg
Type: ADME, organism-based
Details: in vivo

| SMILES | bioavailability [%] |
| --- | --- |
| CCCN1C(=O)C(NC(=O)Nc2ccc(N3CCN(c4ccncc4)CC3)cc2)N=C(CCc2ccccc2)c2ccccc21 (stereo not given) | < 4 |
| CCN(CC(=O)N1CCN(C2CCN(C)CC2)CC1)C(=O)c1nc2ccccc2n1Cc1ccccc1 | < 5 |

Molecular target: T3, B1 bradykinin receptor (Macaca fascicularis, UniProt Q3BCU0)
T3 sequence (Q3BCU0 whole entry): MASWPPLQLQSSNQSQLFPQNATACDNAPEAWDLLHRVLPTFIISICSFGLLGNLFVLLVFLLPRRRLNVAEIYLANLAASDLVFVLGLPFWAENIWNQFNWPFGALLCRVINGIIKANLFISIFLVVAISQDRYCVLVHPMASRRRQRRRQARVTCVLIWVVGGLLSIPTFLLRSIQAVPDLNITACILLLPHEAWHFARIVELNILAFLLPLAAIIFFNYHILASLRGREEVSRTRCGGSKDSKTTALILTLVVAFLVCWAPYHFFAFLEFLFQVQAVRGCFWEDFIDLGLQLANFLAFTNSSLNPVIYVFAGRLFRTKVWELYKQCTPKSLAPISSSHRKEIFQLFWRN
Assay: Antagonist activity at Cynomolgus monkey bradykinin B1 receptor expressed in CHO cells assessed as calcium transient by FLIPR assay
Type: functional, cell-based
Details: not given

| IC50 [nM] | SMILES |
| --- | --- |
| 744 | O=C(CCNC(=O)c1nc2ccccc2n1Cc1ccccc1)Nc1ccc2nc[nH]c2c1 |
| 188 | CN(Cc1ccc(C2=NCCN2)cc1)C(=O)C1CCN(C(=O)c2nc3ccccc3n2Cc2ccccc2)CC1 |
| 14 | CN(Cc1ccc(C2=NCCN2C)cc1)C(=O)CNC(=O)c1nc2ccccc2n1Cc1ccccc1 |
| 718 | Cc1nc(-c2ccc(CN(C)C(=O)CNC(=O)c3nc4ccccc4n3Cc3ccccc3)cc2)no1 |
| 54 | CN(Cc1ccc(C2=NCCN2)cc1)C(=O)CCNC(=O)c1nc2ccccc2n1Cc1ccccc1 |
| 626 | CN(Cc1ccc(-n2ccnc2)cc1)C(=O)CNC(=O)c1nc2ccccc2n1Cc1ccccc1 |
| 524 | O=C(CCNC(=O)c1nc2ccccc2n1Cc1ccccc1)Nc1ccc2cn[nH]c2c1 |
| 196 | CN(Cc1ccc(CN2CCCCC2)cc1)C(=O)CNC(=O)c1nc2ccccc2n1Cc1ccccc1 |
| 5 | CN(Cc1ccc(C2=NCCN2)cc1)C(=O)CNC(=O)c1nc2ccccc2n1Cc1ccccc1 |
| 407 | CN(Cc1ccc(-c2ccccn2)cc1)C(=O)CNC(=O)c1nc2ccccc2n1Cc1ccccc1 |
| 1170 | CN(Cc1ccc(-c2nccs2)cc1)C(=O)CNC(=O)c1nc2ccccc2n1Cc1ccccc1 |
| 2130 | CN(Cc1ccc(-c2cc[nH]n2)cc1)C(=O)CNC(=O)c1nc2ccccc2n1Cc1ccccc1 |
| 2 | O=C(CCNC(=O)c1nc2ccccc2n1Cc1ccccc1)Nc1ccc(C2=NCCN2)nc1 |
| > 5000 | CN(Cc1ccc(-c2nnn[nH]2)cc1)C(=O)CNC(=O)c1nc2ccccc2n1Cc1ccccc1 |
| 6 | CCN(CC(=O)N(C)Cc1ccc(C2=NCCN2)cc1)C(=O)c1nc2ccccc2n1Cc1ccccc1 |
| > 5000 | CN(C)C(=O)c1ccc(CN(C)C(=O)CNC(=O)c2nc3ccccc3n2Cc2ccccc2)cc1 |
| 330 | CN(Cc1ccc(-c2ncccn2)cc1)C(=O)CNC(=O)c1nc2ccccc2n1Cc1ccccc1 |
| 1020 | CN(Cc1ccc(C2=NCCN2)cc1)C(=O)c1nc2ccccc2n1Cc1ccccc1 |

The next lines start with the compound.

| SMILES | IC50 [nM] |
| --- | --- |
| CN(Cc1ccc(C#N)cc1)C(=O)CNC(=O)c1nc2ccccc2n1Cc1ccccc1 | > 5000 |
| CN1CCC(N2CCN(C(=O)[C@H]3CCCN3C(=O)c3nc4ccccc4n3Cc3ccccc3)CC2)CC1 | 3220 |
| CN1CCC(N2CCN(C(=O)[C@@H]3CCCN3C(=O)c3nc4ccccc4n3Cc3ccccc3)CC2)CC1 | 884 |
| CN(Cc1ccc(C(N)=O)cc1)C(=O)CNC(=O)c1nc2ccccc2n1Cc1ccccc1 | > 5000 |
| CCN(CC(=O)N1CCN(c2ccncc2)CC1)Cc1nc2ccccc2n1Cc1ccccc1 | > 5000 |
| CCN(CC(=O)N1CCN(C2CCN(C)CC2)CC1)Cc1nc2ccccc2n1Cc1ccccc1 | > 5000 |
| O=C(NCCC(=O)N1CCC2(CCOCC2)CC1)c1nc2ccccc2n1Cc1ccccc1 | 1990 |
| CN1CCC2(CCN(C(=O)CCNC(=O)c3nc4ccccc4n3Cc3ccccc3)CC2)C1 | 2910 |
| O=C1NCC2(CCN(C(=O)CCNC(=O)c3nc4ccccc4n3Cc3ccccc3)CC2)O1 | > 5000 |
| CN1CCC(N2CCN(C(=O)C3CCN(C(=O)c4nc5ccccc5n4Cc4ccccc4)CC3)CC2)CC1 | 4020 |
| O=C(NCCC(=O)N1CCN(c2ccncc2)CC1)c1nc2ccccc2n1Cc1ccccc1 | 962 |
| O=C(c1nc2ccccc2n1Cc1ccccc1)N1CCN(c2ccncc2)CC1 | > 5000 |
| CN1CCC(N2CCN(C(=O)c3nc4ccccc4n3Cc3ccccc3)CC2)CC1 | > 5000 |
| CCC(NC(=O)c1nc2ccccc2n1Cc1ccccc1)C(=O)N1CCN(C2CCN(C)CC2)CC1 (stereo not given) | 1300 |
| CC(C)N(CC(=O)N1CCN(c2ccncc2)CC1)C(=O)c1nc2ccccc2n1Cc1ccccc1 | > 5000 |
| CCC(NC(=O)c1nc2ccccc2n1Cc1ccccc1)C(=O)N1CCN(c2ccncc2)CC1 (stereo not given) | > 5000 |
| CCCN(CC(=O)N1CCN(c2ccncc2)CC1)C(=O)c1nc2ccccc2n1Cc1ccccc1 | 355 |
| CCCN(CC(=O)N1CCN(C2CCN(C)CC2)CC1)C(=O)c1nc2ccccc2n1Cc1ccccc1 | 18 |
| CN1CCC(N2CCN(C(=O)CCNC(=O)c3nc4ccccc4n3Cc3ccccc3)CC2)CC1 | 601 |
| O=C(NCC(=O)N1CCN(c2ccncc2)CC1)c1nc2ccccc2n1Cc1ccccc1 | 310 |
| CN(CC(=O)N1CCN(c2ccncc2)CC1)C(=O)c1nc2ccccc2n1Cc1ccccc1 | 1180 |
| CCN(CC(=O)N1CCN(c2ccncc2)CC1)C(=O)c1nc2ccccc2n1Cc1ccccc1 | 278 |
| CC(C)N(CC(=O)N1CCN(C2CCN(C)CC2)CC1)C(=O)c1nc2ccccc2n1Cc1ccccc1 | 465 |
| O=C([C@H]1CCCN1C(=O)c1nc2ccccc2n1Cc1ccccc1)N1CCN(c2ccncc2)CC1 | 4070 |
| O=C([C@@H]1CCCN1C(=O)c1nc2ccccc2n1Cc1ccccc1)N1CCN(c2ccncc2)CC1 | > 5000 |
| CN1CCC(N2CCN(C(=O)CN(C)C(=O)c3nc4ccccc4n3Cc3ccccc3)CC2)CC1 | 268 |
| CN1CCC2(CC1)CCN(C(=O)CCNC(=O)c1nc3ccccc3n1Cc1ccccc1)CC2 | > 5000 |
| CN1CCC(N2CCN(C(=O)CNC(=O)c3nc4ccccc4n3Cc3ccccc3)CC2)CC1 | 686 |
| O=C(c1nc2ccccc2n1Cc1ccccc1)N1CCC(C(=O)N2CCN(c3ccncc3)CC2)CC1 | 2310 |
| CCN(CC(=O)N1CCN(C2CCN(C)CC2)CC1)C(=O)c1nc2ccccc2n1Cc1ccccc1 | 16 |

Reference: ChEMBL document CHEMBL1144173, “1-Benzylbenzimidazoles: the discovery of a novel series of bradykinin B(1) receptor antagonists” (Bioorg Med Chem Lett, 2008)
